The source of these data is ChEMBL document CHEMBL5032502, “Syntheses, Biological Evaluations, and Mechanistic Studies of Benzo[c][1,2,5]oxadiazole Derivatives as Potent PD-L1 Inhibitors with In Vivo Antitumor Activity” (J Med Chem, 2021).

The nature of data set [1]: Oral bioavailability in Sprague-Dawley rat at 10 mg/kg measured upto 24 hrs by LC-MS analysis. The data set is classed as ADME, organism-based. The following applies: in vivo. An outline of the steps:
(§1)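 Male Sprague-Dawley rats or C57BL/6 mice fasted 12 h before dosing, given oral (po) or intravenous (iv) doses. Plasma levels measured by LC-MS. Parameters reported as mean ± SEM, n = 3.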

Another data set deals with MC-38. The data set is described as follows: Cytotoxicity against mouse MC38 cells assessed as inhibition of cell viability at 0.1 to 10 uM incubated for 24 hrs by MTT assay. The following applies: dose 0.1-10 µM. The data set is classed as functional, cell-based. The method in brief: (§2)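 PD-L1⁺/aAPC/CHO-K1 cells (2000/well) or MC38 cells (5000/well) allowed to adhere for 12 h, then exposed to compound in medium with 1% final DMSO for 24 h. MTT added for 4 h, medium replaced with DMSO, absorbance read.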
In general terms: Formazan colour is commonly taken as a measure of viable cells.

Data set [2] in a line: Tmax in Sprague-Dawley rat at 2 mg/kg, iv measured upto 24 hrs by LC-MS analysis. The data set is classed as ADME, organism-based. The note with it: in vivo. An outline of the steps:
as §1

A further data set relates to Jurkat. Put plainly: Cytotoxicity against human Jurkat cells expressing PD-1/NFAT/Luc assessed as inhibition of cell viability at 0.1 to 10 uM incubated for 24 hrs by CCK8 assay. It counts as functional, cell-based. The following applies: dose 0.1-10 µM. An outline of the steps:
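PD-1⁺/NFAT-luc/Jurkat cells seeded at 20 000 per well, treated with compound in medium with 1% final DMSO for 24 h. CCK8 added for 4 h, then absorbance read.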

A short description of data set [3]: Half life in Sprague-Dawley rat at 2 mg/kg, iv measured upto 24 hrs by LC-MS analysis. The data set is classed as ADME, organism-based. The following applies: in vivo. The method in brief:
(§3)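 Male animals fasted 12 h before dosing. Plasma levels measured by LC-MS, with the prodrug quantified as the parent acid. Mean ± SEM, n = 3.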

The nature of data set [4]: Tmax in Sprague-Dawley rat at 10 mg/kg, po measured upto 24 hrs by LC-MS analysis. The following applies: in vivo. The data set is classed as ADME, organism-based. An outline of the steps: as §1
Data set [5] in a line: AUC (0 to t) in Sprague-Dawley rat at 10 mg/kg, po measured upto 24 hrs by LC-MS analysis. It counts as ADME, organism-based. Also on record: route oral, dose 10 mg/kg, time <=24. The note with it: in vivo. The method in brief:
as §3

A short description of data set [6]: Half life in Sprague-Dawley rat at 10 mg/kg, po measured upto 24 hrs by LC-MS analysis. It counts as ADME, organism-based. The following applies: in vivo. The method in brief: as §3
Data set [7] concerns the target Programmed cell death protein 1 (Homo sapiens) (UniProt Q15116). The data set is described as follows: Binding affinity to human PD-1 assessed as dissociation constant by surface plasmon resonance analysis. The method in brief: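 His-tagged human PD-L1 IgV or Fc-tagged human PD-1 IgV immobilized on a CM5 chip by amine coupling in 10 mM sodium acetate, pH 4.5. Compound serially diluted in PBS with 0.05% Tween 20 and 5% DMSO and flowed over the chip. KD fitted by instrument software, mean ± SEM of two to three independent experiments.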
For orientation: In SPR one partner is held on a chip, and binding of the other changes the refractive index at the surface.

A short description of data set [8]: Cmax in Sprague-Dawley rat at 10 mg/kg, po measured upto 24 hrs by LC-MS analysis. The data set is classed as ADME, organism-based. The note with it: in vivo. Also on record: route oral, dose 10 mg/kg, time <=24. The method in brief:
as §3

Data set [9] in a line: AUC (0 to t) in Sprague-Dawley rat at 2 mg/kg, iv measured upto 24 hrs by LC-MS analysis. It counts as ADME, organism-based. Set-up: route intravenous, dose 2 mg/kg, time <=24. The note with it: in vivo. The method in brief: as §3
Data set [10] addresses Programmed cell death protein 1/Programmed cell death 1 ligand 1 (Homo sapiens) (UniProt Q15116+Q9NZQ7). The note with it: Jurkat, time 6.0 hrs.
The nature of data set [11]: Clearance in Sprague-Dawley rat at 2 mg/kg, iv measured upto 24 hrs by LC-MS analysis. The data set is classed as ADME, organism-based. The note with it: in vivo. The method in brief: as §3
For a further data set, the system named is CHO-K1. Put plainly: Cytotoxicity against CHO-K1 cells expressing PD-L1/aAPC assessed as inhibition of cell viability at 0.1 to 10 uM incubated for 24 hrs by MTT assay. The data set is classed as functional, cell-based. The note with it: Cricetulus griseus, dose 0.1-10 µM. The method in brief:
as §2

The target of data set [12] is Voltage-gated inwardly rectifying potassium channel KCNH2 (Homo sapiens, UniProt Q12809). Put plainly: Inhibition of human ERG.
Voltage-gated inwardly rectifying potassium channel KCNH2, sequence (Q12809 whole entry): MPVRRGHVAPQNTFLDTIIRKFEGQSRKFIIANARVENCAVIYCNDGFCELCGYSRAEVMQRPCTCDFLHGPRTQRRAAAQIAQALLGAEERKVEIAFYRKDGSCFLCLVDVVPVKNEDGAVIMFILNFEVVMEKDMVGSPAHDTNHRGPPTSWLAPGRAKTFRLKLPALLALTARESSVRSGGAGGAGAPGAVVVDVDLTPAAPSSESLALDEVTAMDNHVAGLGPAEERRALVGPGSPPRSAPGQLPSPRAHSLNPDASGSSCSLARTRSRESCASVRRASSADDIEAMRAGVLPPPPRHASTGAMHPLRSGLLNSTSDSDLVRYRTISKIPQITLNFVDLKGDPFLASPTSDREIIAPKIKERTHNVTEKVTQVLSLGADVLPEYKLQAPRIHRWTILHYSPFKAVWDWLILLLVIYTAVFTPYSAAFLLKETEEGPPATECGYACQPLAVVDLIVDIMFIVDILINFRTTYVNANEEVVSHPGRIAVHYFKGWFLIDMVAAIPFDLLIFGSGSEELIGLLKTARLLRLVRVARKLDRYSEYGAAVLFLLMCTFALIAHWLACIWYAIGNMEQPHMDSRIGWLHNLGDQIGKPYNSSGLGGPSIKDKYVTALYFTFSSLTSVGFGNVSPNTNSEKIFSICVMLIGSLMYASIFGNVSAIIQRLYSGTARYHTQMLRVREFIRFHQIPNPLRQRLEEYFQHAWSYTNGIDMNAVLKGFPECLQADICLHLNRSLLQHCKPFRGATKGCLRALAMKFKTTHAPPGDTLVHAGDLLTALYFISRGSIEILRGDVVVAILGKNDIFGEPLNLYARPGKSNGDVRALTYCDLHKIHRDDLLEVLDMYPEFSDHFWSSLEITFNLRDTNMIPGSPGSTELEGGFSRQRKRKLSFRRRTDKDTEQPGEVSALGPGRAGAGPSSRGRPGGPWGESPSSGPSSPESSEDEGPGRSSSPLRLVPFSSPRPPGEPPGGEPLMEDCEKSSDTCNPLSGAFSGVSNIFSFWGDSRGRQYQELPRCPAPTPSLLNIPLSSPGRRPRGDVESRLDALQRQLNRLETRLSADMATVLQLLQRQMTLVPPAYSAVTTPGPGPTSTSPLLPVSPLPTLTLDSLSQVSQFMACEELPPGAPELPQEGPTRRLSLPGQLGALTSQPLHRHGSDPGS
Data set [13] can be described thus: Cmax in Sprague-Dawley rat at 2 mg/kg, iv measured upto 24 hrs by LC-MS analysis. The data set is classed as ADME, organism-based. The note with it: in vivo. Also on record: route intravenous, dose 2 mg/kg, time <=24. An outline of the steps:
as §3

Each structure is given as a SMILES string. The source made the active and inactive calls. The rule behind the calls is not given here. Some results are limits rather than exact numbers.

Programmed cell death protein 1 (Homo sapiens), sequence (Q15116 whole entry): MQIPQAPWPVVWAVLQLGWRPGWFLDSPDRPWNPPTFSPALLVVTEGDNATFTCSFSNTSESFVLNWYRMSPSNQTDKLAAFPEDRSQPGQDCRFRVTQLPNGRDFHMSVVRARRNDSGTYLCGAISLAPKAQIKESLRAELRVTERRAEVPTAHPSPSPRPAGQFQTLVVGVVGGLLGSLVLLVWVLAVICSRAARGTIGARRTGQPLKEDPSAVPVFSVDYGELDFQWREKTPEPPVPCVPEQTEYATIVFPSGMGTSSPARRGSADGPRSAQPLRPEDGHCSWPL

As for `O=C(O)[C@@H](CO)NCc1cc(Cl)c(OCc2cccc(-c3ccccc3)c2Br)cc1OCc1ccc2nonc2c1`, in data set [1], the bioavailability (in general, the share of a dose that reaches the circulation, judged against a reference dose that is usually intravenous) is 0.35%. The result (with MC-38; with Jurkat; in data set [7]; in the data set on CHO-K1) was inactive. The values for the Tmax in [2] and in [4] were 4.8 min and 2.33 h, respectively. For the same compound, the half-life – broadly, how long it takes for the measured level to halve – in data set [3] was 4.04 h; in [6], 4.17 h. Further, the exposure AUC(0-t) (commonly exposure summed from dosing to a finite time, without extrapolation to infinity) at 24 h in data set [5] came to 15.2 ng·h/mL; in [9] it was 860 ng·h/mL. The Cmax (commonly the maximum level reached in the sampled fluid or tissue) turned out to be 4.46 ng/mL in data set [8] and 2090 ng/mL in data set [13]. Also, the RLU in data set [10] was determined as 1.81. Moreover, the clearance – broadly, the rate of elimination divided by the concentration – in data set [11] was 39.6 mL/min/kg. The 50% inhibitory concentration (IC50) – broadly, the concentration at which inhibition is half-maximal – in data set [12] is over 30 µM.
